Published values gathered from unrelated publications.
Compare with care: the assays were run in different laboratories.
Read-out: cell growth or viability

SMILES | cell line | method | tested at | time | endpoint | result
CCC1(OC(=O)C(C)c2ccc3cc(OC)ccc3c2)C(=O)OCc2c1cc1n(c2=O)Cc2cc3cc4c(cc3nc2-1)OCO4 (stereo not shown) | HeLa | MTT | – | – | IC50 | 2180 nM
COc1ccc(NC(=O)CC(Nc2ccc(OC)cc2)c2ccc3c(c2)C=CC(C)(C)O3)cc1 (stereo not shown) | rat Primary cortical neuron | MTT | 1 µM | 12 h | viability | > 80%
C[C@H]1CCC/C=C/[C@@H]2C[C@H](O)C[C@H]2[C@H](O)/C=C/C(=O)O1 | HeLa | ATP luminescence | – | – | EC50 | 40 nM
C[S@@+]([O-])CCCCN=C=S | Hepa-1c1c7 | crystal violet | – | 48 h | IC50 | 16700 nM
CC1(C)C=Cc2cc(/C=C/C(=O)Oc3ccccc3)ccc2O1 | rat Primary cortical neuron | MTT | 1 µM | 12 h | viability | 81%
C[C@H]1CN(c2ccncc2NC(=O)c2ccc(F)c(-c3c(F)cccc3F)n2)C[C@@H](N)[C@@H]1O | KMS-11 | thymidine uptake | – | – | GI50 | 123 nM
CC1(C)C=Cc2cc(/C=C/C(=O)N3CCN(c4ccc(O)cc4)CC3)ccc2O1 | rat Primary cortical neuron | MTT | 1 µM | 12 h | viability | 98%
O=C(Cc1ccc2ccccc2c1)N[C@@H](Cc1ccccc1)C(=O)N[C@H](Cc1ccccc1)C(=O)N[C@H](Cc1ccc(OP(=O)(O)O)cc1)C(=O)O | HeLa | MTT | – | 48 h | IC50 | 500000 nM
COc1cc2c3c(n(CCCNCCO)c(=O)c2cc1OC)-c1cc2c(cc1C3=O)OCO2 | UACC-62 | SRB | – | – | GI50 | 30 nM
CN[C@@H]1C[C@H]2O[C@@](C)([C@@H]1OC)n1c3ccccc3c3c4c(c5c6ccccc6n2c5c31)C(=O)NC4 | U2OS | – | – | – | GI50 | 26 nM
